{"source": "ChEMBL document CHEMBL3108754", "about": "“Herbicidin congeners, undecose nucleosides from an organic extract of Streptomyces sp. L-9-10” (J Nat Prod, 2014)", "key": {"[1]": {"test_system": "NF-kappaB", "assay": "Selectivity ratio of IC50 for HEK293 cells to IC50 for NF-kappaB activity in HEK293 cells", "type": "ADME, cell-based", "conditions": "human, read-out: Ratio IC50", "summary_of_the_method": "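HEK293 (Panomic) cells stably carrying an NF-κB luciferase reporter, grown in DMEM with 10% FBS, penicillin/streptomycin and 2 mM L-glutamine, seeded at 20×10^3 per well, then left 48 h. Medium renewed, cells given a range of compound concentrations plus TNF-α at 2 ng/mL (0.14 nM) for 6 h. Lysates read by luciferase luminescence. Cytotoxicity IC50 run under the same conditions.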"}, "[2]": {"test_system": "HEK293", "assay": "Cytotoxicity against HEK293 cells", "type": "cell-based", "conditions": "Homo sapiens", "summary_of_the_method": "(§1)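 HEK293 reporter cells were tested under the NF-κB assay conditions: TNF-α activation at 2 ng/mL and 6 h exposure to compounds. Values are cytotoxic IC50 or % survival at 50 μM.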"}, "[3]": {"assay": "Inhibition of TNF-alpha-induced NF-kappaB activity in HEK293 cells after 6 hrs by luciferase reporter gene assay", "type": "cell-based", "conditions": "Homo sapiens, HEK293, 6 h", "summary_of_the_method": "(§2)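 Stable NF-κB luciferase reporter HEK293 cells were seeded at 20×10^3 cells/well in DMEM with 10% FBS, penicillin/streptomycin and 2 mM L-glutamine, grown 48 h, then given fresh medium and compounds. Cells were activated with human recombinant TNF-α at 2 ng/mL (0.14 nM) for 6 h, washed, lysed, and read by luciferase luminescence. Values are IC50 for inhibiting TNF-induced activity, or % inhibition at 50 μM.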"}, "[4]": {"test_system": "MCF7", "assay": "Cytotoxicity against human MCF7 cells", "type": "functional, cell-based"}, "[5]": {"biological_target": "Nitric oxide synthase, inducible (Homo sapiens) (UniProt P35228)", "sequence (P35228 whole entry)": "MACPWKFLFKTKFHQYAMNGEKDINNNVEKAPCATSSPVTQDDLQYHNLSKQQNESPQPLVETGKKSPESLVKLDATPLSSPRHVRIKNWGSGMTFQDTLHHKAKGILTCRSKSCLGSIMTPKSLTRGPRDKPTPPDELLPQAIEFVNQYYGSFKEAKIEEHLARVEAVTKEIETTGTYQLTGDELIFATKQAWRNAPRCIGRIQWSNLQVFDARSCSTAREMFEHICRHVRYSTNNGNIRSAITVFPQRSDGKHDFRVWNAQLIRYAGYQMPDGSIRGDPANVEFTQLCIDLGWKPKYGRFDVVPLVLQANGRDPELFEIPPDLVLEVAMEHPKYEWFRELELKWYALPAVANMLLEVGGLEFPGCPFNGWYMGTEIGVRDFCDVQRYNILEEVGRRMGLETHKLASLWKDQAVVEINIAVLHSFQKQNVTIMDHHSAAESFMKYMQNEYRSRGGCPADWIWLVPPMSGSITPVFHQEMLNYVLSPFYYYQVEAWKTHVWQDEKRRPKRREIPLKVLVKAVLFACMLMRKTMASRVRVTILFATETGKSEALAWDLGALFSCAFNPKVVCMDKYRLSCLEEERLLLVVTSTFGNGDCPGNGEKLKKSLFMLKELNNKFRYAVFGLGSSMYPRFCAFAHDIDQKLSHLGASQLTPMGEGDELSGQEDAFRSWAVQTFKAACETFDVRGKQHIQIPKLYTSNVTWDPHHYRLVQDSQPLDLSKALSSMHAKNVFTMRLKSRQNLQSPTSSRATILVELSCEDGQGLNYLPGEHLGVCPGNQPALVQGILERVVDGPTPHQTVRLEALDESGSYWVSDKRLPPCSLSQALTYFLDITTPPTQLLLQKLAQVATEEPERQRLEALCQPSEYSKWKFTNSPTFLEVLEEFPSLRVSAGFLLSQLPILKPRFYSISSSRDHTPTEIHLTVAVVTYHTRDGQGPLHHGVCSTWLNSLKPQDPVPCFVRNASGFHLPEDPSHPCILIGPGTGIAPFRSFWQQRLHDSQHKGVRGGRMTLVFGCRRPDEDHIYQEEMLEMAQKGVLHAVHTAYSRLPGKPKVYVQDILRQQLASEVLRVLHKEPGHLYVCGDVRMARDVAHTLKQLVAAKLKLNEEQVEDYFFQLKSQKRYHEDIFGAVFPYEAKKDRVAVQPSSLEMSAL", "assay": "Inhibition of iNOS (unknown origin)"}, "[6]": {"test_system": "Radical scavenging activity", "assay": "Antioxidant activity assessed as DPPH radical scavenging activity", "type": "functional"}, "[7]": {"test_system": "HEK293", "assay": "Inhibition of TNF-alpha-induced NF-kappaB activity in HEK293 cells assessed as cell survival at 50 uM after 6 hrs by luciferase reporter gene assay", "type": "cell-based", "conditions": "Homo sapiens", "summary_of_the_method": "as §1"}, "[8]": {"test_system": "HEK293", "assay": "Inhibition of TNF-alpha-induced NF-kappaB activity in HEK293 cells at 50 uM after 6 hrs by luciferase reporter gene assay", "type": "cell-based", "conditions": "Homo sapiens", "summary_of_the_method": "as §2"}, "[9]": {"test_system": "Streptomyces", "assay": "Antimicrobial activity against Streptomyces 85E at 80 ug/disk after 30 hrs by hyphae formation inhibition assay", "type": "functional, organism-based"}}, "note": "The source made the active and inactive calls. The calls are words filed in the database; no cut-off is given here.", "data": [{"smiles": "Cc1ccc(S(=O)(=O)N[C@@H](Cc2ccccc2)C(=O)CCl)cc1", "note": "[TPCK]", "values": [{"measurement": "selectivity ratio", "setting": "[1]", "value": 2}, {"measurement": "IC50", "setting": "[2]", "value": 11.1, "unit": "µM"}, {"measurement": "IC50", "setting": "[3]", "value": 3.8, "unit": "µM"}]}, {"smiles": "COC(=O)[C@H]1O[C@@H]2C[C@H]3O[C@@H](n4cnc5c(N)ncnc54)[C@H](OC)[C@H]3O[C@@]2(O)[C@H](O)[C@@H]1O", "values": [{"measurement": "Activity", "setting": "[4]", "value": "inactive"}, {"measurement": "inhibition", "setting": "[5]", "value": "inactive"}, {"measurement": "Activity", "setting": "[6]", "value": "inactive"}, {"measurement": "IC50", "setting": "[2]", "value": 43.7, "unit": "µM"}, {"measurement": "IC50", "setting": "[3]", "value": 3.2, "unit": "µM"}, {"measurement": "cell survival", "setting": "[7]", "value": 53, "unit": "%"}, {"measurement": "inhibition", "setting": "[8]", "value": 92.2, "unit": "%"}, {"measurement": "Activity", "setting": "[9]", "value": "inactive"}]}, {"smiles": "C/C=C(\\C)C(=O)O[C@H]1[C@H](O)[C@@H](C(=O)OC)O[C@@H]2C[C@H]3O[C@@H](n4cnc5c(N)ncnc54)[C@H](OC)[C@H]3O[C@]21O", "values": [{"measurement": "Activity", "setting": "[4]", "value": "inactive"}, {"measurement": "inhibition", "setting": "[5]", "value": "inactive"}, {"measurement": "Activity", "setting": "[6]", "value": "inactive"}, {"measurement": "IC50", "setting": "[2]", "value": 2.3, "unit": "µM"}, {"measurement": "IC50", "setting": "[3]", "value": 0.5, "unit": "µM"}, {"measurement": "cell survival", "setting": "[7]", "value": 59.8, "unit": "%"}, {"measurement": "inhibition", "setting": "[8]", "value": 83.4, "unit": "%"}, {"measurement": "Activity", "setting": "[9]", "value": "inactive"}]}, {"smiles": "C/C=C(\\C)C(=O)O[C@H]1[C@H](O)[C@@H](C(=O)OC)O[C@@H]2C[C@H]3O[C@@H](n4cnc5c(N)ncnc54)[C@H](O)[C@H]3O[C@]21O", "values": [{"measurement": "Activity", "setting": "[4]", "value": "inactive"}, {"measurement": "inhibition", "setting": "[5]", "value": "inactive"}, {"measurement": "Activity", "setting": "[6]", "value": "inactive"}, {"measurement": "IC50", "setting": "[2]", "value": 2.2, "unit": "µM"}, {"measurement": "IC50", "setting": "[3]", "value": 4.9, "unit": "µM"}, {"measurement": "cell survival", "setting": "[7]", "value": 42.3, "unit": "%"}, {"measurement": "inhibition", "setting": "[8]", "value": 92.4, "unit": "%"}, {"measurement": "Activity", "setting": "[9]", "value": "inactive"}]}, {"smiles": "COC(=O)[C@H]1O[C@@H]2C[C@H]3O[C@@H](n4cnc5c(N)ncnc54)[C@H](OC)[C@H]3O[C@@]2(O)[C@@H](O)[C@@H]1O", "values": [{"measurement": "Activity", "setting": "[4]", "value": "inactive"}, {"measurement": "inhibition", "setting": "[5]", "value": "inactive"}, {"measurement": "Activity", "setting": "[6]", "value": "inactive"}, {"measurement": "IC50", "setting": "[2]", "value": "> 50", "unit": "µM"}, {"measurement": "IC50", "setting": "[3]", "value": 2.9, "unit": "µM"}, {"measurement": "cell survival", "setting": "[7]", "value": 95.6, "unit": "%"}, {"measurement": "inhibition", "setting": "[8]", "value": 94.2, "unit": "%"}, {"measurement": "Activity", "setting": "[9]", "value": "inactive"}]}, {"smiles": "COC(=O)[C@@H]1CC(O)(O)[C@]2(O)O[C@@H]3[C@@H](OC)[C@H](n4cnc5c(N)ncnc54)O[C@@H]3C[C@H]2O1", "values": [{"measurement": "Activity", "setting": "[4]", "value": "inactive"}, {"measurement": "inhibition", "setting": "[5]", "value": "inactive"}, {"measurement": "Activity", "setting": "[6]", "value": "inactive"}, {"measurement": "IC50", "setting": "[2]", "value": 13.7, "unit": "µM"}, {"measurement": "IC50", "setting": "[3]", "value": 2.4, "unit": "µM"}, {"measurement": "cell survival", "setting": "[7]", "value": 45.1, "unit": "%"}, {"measurement": "inhibition", "setting": "[8]", "value": 96.2, "unit": "%"}, {"measurement": "Activity", "setting": "[9]", "value": "inactive"}]}, {"smiles": "C/C=C(\\CO)C(=O)O[C@H]1[C@H](O)[C@@H](C(=O)OC)O[C@@H]2C[C@H]3O[C@@H](n4cnc5c(N)ncnc54)[C@H](OC)[C@H]3O[C@]21O", "values": [{"measurement": "Activity", "setting": "[4]", "value": "inactive"}, {"measurement": "inhibition", "setting": "[5]", "value": "inactive"}, {"measurement": "Activity", "setting": "[6]", "value": "inactive"}, {"measurement": "IC50", "setting": "[2]", "value": 2.7, "unit": "µM"}, {"measurement": "IC50", "setting": "[3]", "value": 1.8, "unit": "µM"}, {"measurement": "cell survival", "setting": "[7]", "value": 45.8, "unit": "%"}, {"measurement": "inhibition", "setting": "[8]", "value": 80.9, "unit": "%"}, {"measurement": "Activity", "setting": "[9]", "value": "inactive"}]}, {"smiles": "Cc1ccc(S(=O)(=O)/C=C/C#N)cc1", "values": [{"measurement": "selectivity ratio", "setting": "[1]", "value": 2}, {"measurement": "IC50", "setting": "[2]", "value": 3.8, "unit": "µM"}, {"measurement": "IC50", "setting": "[3]", "value": 2, "unit": "µM"}]}]}
